For 1 molecule, zone of inhibition, Activity and IC50 results are on record in ChEMBL document CHEMBL2177069, “Novel peptidomimetic compounds containing redox active chalcogens and quinones as potential anticancer agents” (Eur J Med Chem, 2012).

The term IC50 denotes the concentration needed to halve the response being measured.

Activity calls are given as the source filed them. The calls are words filed in the database; no cut-off is given here.

The test system of one data set is Saccharomyces cerevisiae. The experiment in a line: Growth inhibition of SOD2-deficient Saccharomyces cerevisiae YHR008C mutant at 20 ug/disc 24 to 48 hrs by agar diffusion assay. The format is functional. The settings on record: read-out: DIZ. The method in brief: (§1)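 S. cerevisiae deletion mutants or wild type grown on YPD, seeded into liquid agar medium at an optical density of 0.1. 6 mm paper discs soaked with methanolic compound solution were placed on the plates and incubated at 30 °C. Growth was checked after 1 and 2 days, and the inhibition zone diameter was recorded in mm.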
Consider `CC1=C([Se]CC(OC(=O)[C@@H](CSSC(C)(C)C)NC(=O)OC(C)(C)C)C(=O)NC(C)(C)C)C(=O)c2ccccc2C1=O` (stereo partly drawn), for which the zone of inhibition at 20 µg/disc came to 18 mm.

In the next data set the test system is HUVEC. The experiment in a line: Induction of oxidative stress in human HUVEC cells assessed as increase in hydrogen peroxide free radical production after 1 hr by DCF-based fluorescence spectrophotometric analysis. The format is cell-based.
Conditions: not given
Summed up:
(§2)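 Cells were seeded at 10^5 per well and given graded compound concentrations for 1 h. They were then loaded with DHE or DCF probe for 30 min in the dark. Fluorescence was read immediately: DHE ex 540/em 600 nm; DCF ex 485/em 528 nm. Results were expressed as arbitrary units per 10^5 cells.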
Consider `CC1=C([Se]CC(OC(=O)[C@@H](CSSC(C)(C)C)NC(=O)OC(C)(C)C)C(=O)NC(C)(C)C)C(=O)c2ccccc2C1=O` (stereo partly drawn), for which the Activity result is on record as “Non-toxic”.

The next data set relates to Saccharomyces cerevisiae. As to the kind of experiment: Growth inhibition of GSH2-deficient Saccharomyces cerevisiae YOL049W mutant at 20 ug/disc after 24 to 48 hrs by agar diffusion assay. The format is functional. The settings on record: read-out: DIZ. Summed up: as §1
As for `CC1=C([Se]CC(OC(=O)[C@@H](CSSC(C)(C)C)NC(=O)OC(C)(C)C)C(=O)NC(C)(C)C)C(=O)c2ccccc2C1=O` (stereo partly drawn), the zone of inhibition at 20 µg/disc stood at 14 mm.

Another data set concerns Saccharomyces cerevisiae. As to the kind of experiment: Growth inhibition of WSC4-deficient Saccharomyces cerevisiae YHL028W mutant at 20 ug/disc 24 to 48 hrs by agar diffusion assay. The format is functional. The settings on record: read-out: DIZ. The method in brief:
as §1
Regarding `CC1=C([Se]CC(OC(=O)[C@@H](CSSC(C)(C)C)NC(=O)OC(C)(C)C)C(=O)NC(C)(C)C)C(=O)c2ccccc2C1=O` (stereo partly drawn), the zone of inhibition at 20 µg/disc came out at 20 mm.

In a further data set the test system is MCF7. As to the kind of experiment: Cytotoxicity against human MCF7 cells after 24 hrs by MTT assay. The format is functional, cell-based. Conditions: MCF7, 24 h. The method in brief: (§3)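 MTT assay. Cells were seeded at 50,000 cells/mL in medium with 10% fetal calf serum and grown for two days at 37 °C, 10% CO2. Serial dilutions of compound were then added for 24 h. MTT was added (final 0.5 mg/mL) for 2 h, and the formazan was pelleted, washed, dissolved in isopropanol with 0.4% HCl and read at 590 nm. IC50 is the concentration giving 50% of untreated-control absorbance, taken from dose-response curves; mean of two parallel experiments.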
(In general: Formazan colour is commonly taken as a measure of viable cells.)
`CC1=C([Se]CC(OC(=O)[C@@H](CSSC(C)(C)C)NC(=O)OC(C)(C)C)C(=O)NC(C)(C)C)C(=O)c2ccccc2C1=O` (stereo partly drawn): inhibition was half-maximal at 3000 nM (IC50).

The test system of the next data set is Saccharomyces cerevisiae. As to the kind of experiment: Growth inhibition of POS5-deficient Saccharomyces cerevisiae YPL188W mutant at 20 ug/disc after 24 to 48 hrs by agar diffusion assay. Conditions: read-out: DIZ. The format is functional. The method in brief: as §1
(A growth-free zone around the sample is the usual read-out of agar diffusion tests.)
As to `CC1=C([Se]CC(OC(=O)[C@@H](CSSC(C)(C)C)NC(=O)OC(C)(C)C)C(=O)NC(C)(C)C)C(=O)c2ccccc2C1=O` (stereo partly drawn), the zone of inhibition at 20 µg/disc was 11 mm.

In the next data set the test system is A-431. The experiment in a line: Cytotoxicity against human A431 cells after 24 hrs by MTT assay. The format is functional, cell-based. The settings on record: A-431, 24 h. Summed up: as §3
On to `CC1=C([Se]CC(OC(=O)[C@@H](CSSC(C)(C)C)NC(=O)OC(C)(C)C)C(=O)NC(C)(C)C)C(=O)c2ccccc2C1=O` (stereo partly drawn), for which the midpoint of inhibition, the IC50, lay at 2000 nM.

The test system of another data set is Saccharomyces cerevisiae. As to the kind of experiment: Growth inhibition of COX17-deficient Saccharomyces cerevisiae YLL009C mutant at 20 ug/disc after 24 to 48 hrs by agar diffusion assay. The format is functional. Conditions: read-out: DIZ. The method in brief:
as §1
In the case of `CC1=C([Se]CC(OC(=O)[C@@H](CSSC(C)(C)C)NC(=O)OC(C)(C)C)C(=O)NC(C)(C)C)C(=O)c2ccccc2C1=O` (stereo partly drawn), the zone of inhibition at 20 µg/disc stood at 14 mm.

In another data set the test system is Saccharomyces cerevisiae. As to the kind of experiment: Growth inhibition of RCK1-deficient Saccharomyces cerevisiae YGL158W mutant at 20 ug/disc after 24 to 48 hrs by agar diffusion assay. The format is functional. Conditions: read-out: DIZ. Summed up: as §1
Take `CC1=C([Se]CC(OC(=O)[C@@H](CSSC(C)(C)C)NC(=O)OC(C)(C)C)C(=O)NC(C)(C)C)C(=O)c2ccccc2C1=O` (stereo partly drawn): the zone of inhibition at 20 µg/disc was determined as 14 mm.

The subject of the next data set is Saccharomyces cerevisiae. As to the kind of experiment: Growth inhibition of GTT2-deficient Saccharomyces cerevisiae YLL060C mutant at 20 ug/disc after 24 to 48 hrs by agar diffusion assay. The format is functional. The settings on record: read-out: DIZ. The method in brief:
as §1
Take `CC1=C([Se]CC(OC(=O)[C@@H](CSSC(C)(C)C)NC(=O)OC(C)(C)C)C(=O)NC(C)(C)C)C(=O)c2ccccc2C1=O` (stereo partly drawn): the zone of inhibition at 20 µg/disc amounted to 20 mm.

Another data set relates to HUVEC. As to the kind of experiment: Induction of oxidative stress in human HUVEC cells assessed as increase in superoxide free radical production after 1 hr by DHE-based by fluorescence spectrophotometric analysis. The format is cell-based.
Conditions: not given
Summed up: as §2
Take `CC1=C([Se]CC(OC(=O)[C@@H](CSSC(C)(C)C)NC(=O)OC(C)(C)C)C(=O)NC(C)(C)C)C(=O)c2ccccc2C1=O` (stereo partly drawn): the Activity result was “Non-toxic”.

The test system of another data set is Saccharomyces cerevisiae. As to the kind of experiment: Growth inhibition of UFD2-deficient Saccharomyces cerevisiae YDL190C mutant at 20 ug/disc after 24 to 48 hrs by agar diffusion assay. The format is functional. Conditions: read-out: DIZ. Summed up: as §1
As for `CC1=C([Se]CC(OC(=O)[C@@H](CSSC(C)(C)C)NC(=O)OC(C)(C)C)C(=O)NC(C)(C)C)C(=O)c2ccccc2C1=O` (stereo partly drawn), the zone of inhibition at 20 µg/disc amounted to 0 mm.

Another data set deals with A-431. The experiment in a line: Induction of oxidative stress in human A431 cells assessed as increase in hydrogen peroxide free radical production after 1 hr by DCF-based fluorescence spectrophotometric analysis. The format is functional, cell-based.
Conditions: not given
Summed up: as §2
On to `CC1=C([Se]CC(OC(=O)[C@@H](CSSC(C)(C)C)NC(=O)OC(C)(C)C)C(=O)NC(C)(C)C)C(=O)c2ccccc2C1=O` (stereo partly drawn), for which the outcome was Active.

System in another data set: not listed separately
As to the kind of experiment: Cytotoxicity against human PHF cells after 24 hrs by MTT assay. The format is cell-based.
Conditions: not given
The method in brief:
as §3
As to `CC1=C([Se]CC(OC(=O)[C@@H](CSSC(C)(C)C)NC(=O)OC(C)(C)C)C(=O)NC(C)(C)C)C(=O)c2ccccc2C1=O` (stereo partly drawn), the IC50 is 4 µM.

The next data set deals with MCF7. As to the kind of experiment: Induction of Cell cycle arrest in human MCF7 cells assessed as G0/1 phase cells at IC50 concentration after 24 hrs by PI-staining based flow cytometric analysis (reference value: 68%). The format is functional.
Conditions: not given
Summed up:
(§4)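 MCF-7 cells (10^6) were treated for 24 h, with methanol as the vehicle control. Cells were fixed in cold 70% methanol at 4 °C for one day, washed with PBS, and permeabilized with 0.1% saponin in PBS. They were stained with propidium iodide plus RNase for 30 min. DNA content was read by flow cytometry, giving percentages of cells per cell-cycle phase.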
(In general: In flow cytometry, cells or beads pass a laser one at a time.)
Regarding `CC1=C([Se]CC(OC(=O)[C@@H](CSSC(C)(C)C)NC(=O)OC(C)(C)C)C(=O)NC(C)(C)C)C(=O)c2ccccc2C1=O` (stereo partly drawn), the Activity is given as 95%.

The subject of the next data set is Saccharomyces cerevisiae. The experiment in a line: Growth inhibition of wild type Saccharomyces cerevisiae BY4741 at 20 ug/disc after 24 to 48 hrs by agar diffusion assay. Conditions: read-out: DIZ. The format is functional. The method in brief: as §1
Consider `CC1=C([Se]CC(OC(=O)[C@@H](CSSC(C)(C)C)NC(=O)OC(C)(C)C)C(=O)NC(C)(C)C)C(=O)c2ccccc2C1=O` (stereo partly drawn), for which the zone of inhibition at 20 µg/disc came to 0 mm.

Another data set deals with MCF7. The experiment in a line: Induction of Cell cycle arrest in human MCF7 cells assessed as S phase cells at IC50 concentration after 24 hrs by PI-staining based flow cytometric analysis (reference value: 19%). The format is functional.
Conditions: not given
The method in brief:
as §4
For `CC1=C([Se]CC(OC(=O)[C@@H](CSSC(C)(C)C)NC(=O)OC(C)(C)C)C(=O)NC(C)(C)C)C(=O)c2ccccc2C1=O` (stereo partly drawn), the Activity was determined as 3.9%.

The test system of the next data set is MCF7. The experiment in a line: Induction of oxidative stress in human MCF7 cells assessed as decrease in GSH level at 5 uM after 1 hr by DTNB assay relative to control. The format is functional. Also noted: scale not given: the % may be the effect or the level left.
Conditions: not given
The method in brief:
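MCF-7 cells (10^6) were treated for 1 h at 37 °C, trypsinized, and washed twice with cold PBS. GSH was extracted with chilled 5% metaphosphoric acid at 4 °C for 2 h, then the lysate was centrifuged. Supernatant was mixed with 0.2 M sodium phosphate pH 8.0 and 0.04 mM DTNB for 10 min at room temperature. Absorbance was read at 412 nm against a reagent blank, and GSH was quantified from a standard curve.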
Take `CC1=C([Se]CC(OC(=O)[C@@H](CSSC(C)(C)C)NC(=O)OC(C)(C)C)C(=O)NC(C)(C)C)C(=O)c2ccccc2C1=O` (stereo partly drawn): the Activity came to 46%.

A further data set relates to A498. As to the kind of experiment: Cytotoxicity against human A498 cells after 24 hrs by MTT assay. The format is functional, cell-based. The settings on record: A498, 24 h. The method in brief: as §3
In turn, `CC1=C([Se]CC(OC(=O)[C@@H](CSSC(C)(C)C)NC(=O)OC(C)(C)C)C(=O)NC(C)(C)C)C(=O)c2ccccc2C1=O` (stereo partly drawn) gave an IC50 of 5 µM.

A further data set has as its system HUVEC. As to the kind of experiment: Cytotoxicity against human HUVEC cells after 24 hrs by MTT assay. The format is cell-based.
Conditions: not given
Summed up:
as §3
As for `CC1=C([Se]CC(OC(=O)[C@@H](CSSC(C)(C)C)NC(=O)OC(C)(C)C)C(=O)NC(C)(C)C)C(=O)c2ccccc2C1=O` (stereo partly drawn), the IC50 was determined as 2000 nM.

Another data set deals with Saccharomyces cerevisiae. The experiment in a line: Growth inhibition of SOD1-deficient Saccharomyces cerevisiae YJR104C mutant at 20 ug/disc after 24 to 48 hrs by agar diffusion assay. The format is functional. Conditions: read-out: DIZ. Summed up: as §1
For the molecule `CC1=C([Se]CC(OC(=O)[C@@H](CSSC(C)(C)C)NC(=O)OC(C)(C)C)C(=O)NC(C)(C)C)C(=O)c2ccccc2C1=O` (stereo partly drawn), the zone of inhibition at 20 µg/disc is 21 mm.

The next data set concerns Saccharomyces cerevisiae. The experiment in a line: Growth inhibition of PST2-deficient Saccharomyces cerevisiae YDR032C mutant at 20 ug/disc 24 to 48 hrs by agar diffusion assay. The format is functional. Conditions: read-out: DIZ. The method in brief:
as §1
Turning to `CC1=C([Se]CC(OC(=O)[C@@H](CSSC(C)(C)C)NC(=O)OC(C)(C)C)C(=O)NC(C)(C)C)C(=O)c2ccccc2C1=O` (stereo partly drawn), the zone of inhibition at 20 µg/disc is 11 mm.

A further data set has as its system MCF7. As to the kind of experiment: Induction of Cell cycle arrest in human MCF7 cells assessed as G2/M phase cells at IC50 concentration after 24 hrs by PI-staining based flow cytometric analysis (reference value: 13%). The format is functional.
Conditions: not given
Summed up: as §4
In the case of `CC1=C([Se]CC(OC(=O)[C@@H](CSSC(C)(C)C)NC(=O)OC(C)(C)C)C(=O)NC(C)(C)C)C(=O)c2ccccc2C1=O` (stereo partly drawn), the Activity stood at 1.6%.
